Results gathered from unrelated publications.
Lines come from different studies, so protocols differ.
ABL1 Y253F phosphorylated: Tyrosine-protein kinase ABL1, phosphorylated (ABL1, Homo sapiens, UniProt P00519, Y253F)
ABL1 Q252H non-phosphorylated: Tyrosine-protein kinase ABL1, non-phosphorylated (ABL1, Homo sapiens, UniProt P00519, Q252H)
ABL1 F317I phosphorylated: Tyrosine-protein kinase ABL1, phosphorylated (ABL1, Homo sapiens, UniProt P00519, F317I)
ABL1 phosphorylated: Tyrosine-protein kinase ABL1, phosphorylated (ABL1, Homo sapiens, UniProt P00519)
ABL1 Q252H phosphorylated: Tyrosine-protein kinase ABL1, phosphorylated (ABL1, Homo sapiens, UniProt P00519, Q252H)
ABL1 F317L non-phosphorylated: Tyrosine-protein kinase ABL1, non-phosphorylated (ABL1, Homo sapiens, UniProt P00519, F317L)
ABL1 E255K phosphorylated: Tyrosine-protein kinase ABL1, phosphorylated (ABL1, Homo sapiens, UniProt P00519, E255K)
ABL1 E255K: Tyrosine-protein kinase ABL1 (ABL1, Homo sapiens, UniProt P00519, E255K)
ABL1 F317I non-phosphorylated: Tyrosine-protein kinase ABL1, non-phosphorylated (ABL1, Homo sapiens, UniProt P00519, F317I)
ABL1 Y253F: Tyrosine-protein kinase ABL1 (ABL1, Homo sapiens, UniProt P00519, Y253F)

CS(=O)(=O)NCC[C@H](NC(=O)c1cncc2c1cnn2-c1ccc(F)cc1)c1ccnc(S(C)(=O)=O)c1
remaining binding (ABL1 Y253F phosphorylated; cell-free assay, competition with immobilised ligand; 1 µM): 95%

c1cncc(-c2cccc(Nc3nccc(NC4CCCCC4)n3)c2)c1
remaining binding (ABL1 Q252H non-phosphorylated; binding, competition with immobilised ligand; 10 µM): 20%

O=C(N[C@H]1CCCCC/C=C\C2C[C@@]2(C(=O)O)NC(=O)[C@@H]2C[C@@H](Oc3ccncc3)CN2C1=O)OC1CCCC1 (some centres unmarked)
remaining binding (ABL1 F317I phosphorylated; binding; 1 µM): 96%

C=CC(=O)N1CCC(C(=O)NCC(=O)N2CCN(c3nc(-c4cnc(N)nc4C(F)F)nc(N4CCOCC4)n3)CC2)CC1
remaining binding (ABL1 phosphorylated; binding, competition with immobilised ligand; 1 µM): 93%

CN(C)c1nccc(-c2cnn3ncccc23)n1
remaining binding (Tyrosine-protein kinase ABL1 (ABL1, Homo sapiens, UniProt P00519, H396P); binding; 1 µM): 89%

O=C(Nc1c[nH]nc1C(=O)NC1CCNCC1)c1cc(F)cc(F)c1
remaining binding (ABL1 Q252H phosphorylated; binding, competition with immobilised ligand; 1 µM): 99%

CSc1cccnc1N1CCN(Cc2nc3ccccc3[nH]2)CC1
remaining binding (ABL1 F317L non-phosphorylated; cell-free assay, competition with immobilised ligand; 1 µM): 100%

N#Cc1ccccc1CSc1nnc2c(n1)[nH]c1ccccc12
remaining binding (ABL1 E255K phosphorylated; binding, competition with immobilised ligand; 10 µM): 85%

CN(C(=O)c1ccccc1)c1cc(N(C)c2ccc3c(c2)CCc2ccc(C(=O)NCCN4CCOCC4)cc2C3=O)ccc1F
remaining binding (Tyrosine-protein kinase ABL1, phosphorylated (ABL1, Homo sapiens, UniProt P00519, H396P); cell-free assay, competition with immobilised ligand; 1 µM): 100%

CN(C)c1nccc(-c2cnc3ncccn23)n1
remaining binding (ABL1 E255K; binding; 1 µM): 42%

Cn1cc(Cl)c2c(Oc3c(F)cc(Nc4cc(Cl)nc(N)n4)cc3F)ccnc21
remaining binding (ABL1 F317I non-phosphorylated; binding, competition with immobilised ligand; 0.1 µM): 93%

CN(c1nccc(-c2cnn3ncccc23)n1)C1CC1
remaining binding (Tyrosine-protein kinase ABL1 (ABL1, Homo sapiens, UniProt P00519, Q252H); binding; 1 µM): 100%

COCCOc1nc(-c2ccc(Cl)nc2)nc2c1CN(C(=O)c1ncn3ccccc13)CC2
remaining binding (ABL1 E255K phosphorylated; binding, competition with immobilised ligand; 0.1 µM): 100%

COc1ccnn2ncc(-c3ccnc(N(C)C)n3)c12
remaining binding (ABL1 phosphorylated; binding; 1 µM): 73%

O=C(NCCCN1CCOCC1)c1ccc(Nc2nccc(-c3cc4ccccc4s3)n2)cc1
remaining binding (Tyrosine-protein kinase ABL1, non-phosphorylated (ABL1, Homo sapiens, UniProt P00519, T315I); binding, competition with immobilised ligand; 1 µM): 19%

CN1CCN(c2ccc(Nc3nccc(-c4ccccc4)n3)cc2C(F)(F)F)CC1
remaining binding (ABL1 E255K; binding; 10 µM): 22%

O=C(c1ccc(Nc2nccc(-c3cc4ccccc4s3)n2)cc1)N1CCC(N2CCCC2)CC1
remaining binding (ABL1 F317L non-phosphorylated; binding, competition with immobilised ligand; 1 µM): 78%

CCN1CCN(Cc2ccc(C(=O)Nc3ccc(C)c(Oc4ccc5c(c4)CC(=O)N5)c3)cc2C(F)(F)F)CC1
remaining binding (ABL1 Y253F phosphorylated; binding, competition with immobilised ligand; 1 µM): 38%

COc1cnc(Nc2cccc(S(N)(=O)=O)c2)nc1N1CCN(c2ccccc2)C(=O)C1
remaining binding (ABL1 F317I non-phosphorylated; binding, competition with immobilised ligand; 1 µM): 89%

O=C(NCCCN1CCOCC1)c1ccc(Nc2ncc(Cl)c(-c3ccc(Cl)s3)n2)cc1
remaining binding (ABL1 E255K phosphorylated; binding, competition with immobilised ligand; 1 µM): 37%

Nc1ncc2c(n1)-c1c([nH]c3ccc(C#CC4CC4)cc13)CCCC2
remaining binding (ABL1 Q252H non-phosphorylated; binding, competition with immobilised ligand; 1 µM): 93%

COc1ncc2cc3ccccc3nc2c1C#N
remaining binding (ABL1 Q252H phosphorylated; cell-free assay, competition with immobilised ligand; 5 µM): 99%

C[C@@H](c1ccc(-n2cnc3c(N)ncnc32)cc1)N1CCc2nn(C)c(Cc3ccccc3)c2C1=O
remaining binding (ABL1 F317I phosphorylated; binding, competition with immobilised ligand; 0.1 µM): 62%

CNC(=O)[C@@H]1CC[C@@H](n2c(-c3ccc4cnccc4c3)nc3ccc(C(=O)NCc4cccc(C(N)=O)c4)cc32)C1
remaining binding (ABL1 Q252H phosphorylated; binding, competition with immobilised ligand; 1 µM): 100%

O=C(NCC1CCOCC1)c1n[nH]cc1NC(=O)c1c(F)cccc1F
remaining binding (ABL1 F317I phosphorylated; binding, competition with immobilised ligand; 1 µM): 84%

O=C(c1ccc(Nc2ncc(Cl)c(-c3cc4ccccc4s3)n2)cc1)N1CCC(N2CCCC2)CC1
remaining binding (ABL1 Y253F phosphorylated; binding, competition with immobilised ligand; 1 µM): 8%

C[C@@H]1CCN(c2nccc(-c3cnn4ncccc34)n2)C1
remaining binding (ABL1 phosphorylated; binding; 1 µM): 61%

COc1cc(-c2cn(C3CCc4c(F)cccc4N(CC(F)(F)F)C3=O)nn2)ccc1-n1cnc(C)c1 (centres unmarked)
remaining binding (ABL1 Q252H phosphorylated; cell-free assay, competition with immobilised ligand; 1 µM): 100%

N[C@H]1CCN(c2nccc(-c3cnn4ncccc34)n2)C1
remaining binding (ABL1 Y253F; binding; 1 µM): 53%

O=C(c1ccc(Nc2ncc(Cl)c(-c3ccc(Cl)s3)n2)cc1)N1CCC(N2CCCC2)CC1
remaining binding (Tyrosine-protein kinase ABL1, phosphorylated (ABL1, Homo sapiens, UniProt P00519, T315I); binding, competition with immobilised ligand; 1 µM): 1.1%

COc1cnc(Nc2cccc(S(N)(=O)=O)c2)nc1N1CCN(c2ccccc2)CC1
remaining binding (Tyrosine-protein kinase ABL1, phosphorylated (ABL1, Homo sapiens, UniProt P00519, F317L); binding, competition with immobilised ligand; 1 µM): 74%

c1cnn2ncc(-c3ccnc(N4CCC45COC5)n3)c2c1
remaining binding (ABL1 Y253F; binding; 1 µM): 59%

Cc1cnc(Nc2ccc(C(=O)N3CCC(N4CCCC4)CC3)cc2)nc1-c1cc2ccccc2s1
remaining binding (ABL1 F317I non-phosphorylated; binding, competition with immobilised ligand; 1 µM): 100%

F[C@@H]1CCN(c2nccc(-c3cnn4ncccc34)n2)C1
remaining binding (ABL1 Y253F; binding; 1 µM): 90%

CC(C)(O)c1cncc(-c2nc3ccc(F)cc3n2C2CC2)c1
remaining binding (ABL1 Q252H non-phosphorylated; cell-free assay, competition with immobilised ligand; 1 µM): 89%
